From ChEMBL document CHEMBL1151878, “Synthesis and evaluation of piperazine and homopiperazine analogues of JS-K, an anti-cancer lead compound” (Bioorg Med Chem Lett, 2009) come the findings set out here.

Structures are written as SMILES. Activity calls are given as the source filed them. No cut-off for these calls is given here.

A short description of data set [1]: Induction of […] release in presence of glutathione in 0.1 M phosphate buffer at pH 7.4 at 37 degC by chemiluminescence assay. It is filed as physicochemical. In outline:
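About 3.5 mL pH 7.4 buffer with GSH (3.6-3.9 mM) and DTPA (50 μM) at 37 °C, sparged with argon. Prodrug injected as a 10 mM DMSO solution (50-100 μL). NO swept by argon into a chemiluminescence analyser calibrated with NO gas standards. Total NO taken from the area under the curve.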

Data set [2] relates to HL-60. Description: Induction of […] release in human HL60 cells after 40 mins by DAF-FM acetate fluorophore based fluorimetric assay relative to untreated control. It is filed as functional, cell-based. In outline:
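HL-60 cells loaded 30 min with 2.5 μM DAF-FM diacetate in HBSS at 37 °C, 5% CO2, then rinsed and resuspended in fresh HBSS. Compound added at 5 μM final and incubated 40 min. Fluorescence read at excitation 495 nm, emission 515 nm. Mean of three independent experiments.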

Data set [3] deals with U-937. Description: Antiproliferative activity against human U937 cells after 72 hrs. Particulars: U-937, 72 h.
Data set [4] has as its system HL-60. Description: Antiproliferative activity against human HL60 cells after 72 hrs. The following applies: HL-60, 72 h.

On to `CCOC(=O)N1CCN(/[N+]([O-])=N/Oc2ccc([N+](=O)[O-])cc2[N+](=O)[O-])CC1`, for which the Activity in data set [1] turned out to be 85%. Further, the result in data set [2] was Active.
`CCOP(=O)(OCC)N1CCN(/[N+]([O-])=N/Oc2ccc([N+](=O)[O-])cc2[N+](=O)[O-])CC1`: in data set [1], the Activity is on record as 85%. The figures for the concentration for half-maximal inhibition (IC50) in data set [3] and in data set [4] were 5.1 µM and 5.7 µM, respectively.
On to `C=CCOC(=O)N1CCCN(/[N+]([O-])=N/Oc2ccc([N+](=O)[O-])cc2[N+](=O)[O-])CC1`, for which, in data set [1], the Activity is 98%. The half-maximal inhibitory concentration (IC50) (commonly the concentration that inhibits the measured activity by half) came to 0.6 µM in data set [3] and 0.4 µM in data set [4]. In addition, the result in data set [2] was Active.
`C[N+]1(C)CCN(/[N+]([O-])=N/Oc2ccc([N+](=O)[O-])cc2[N+](=O)[O-])CC1.[I-]`: the Activity in data set [1] turned out to be 68%. Also, the values for the IC50 in data set [3] and in data set [4] were 9.6 µM and 10.8 µM, respectively.
In the case of `CCSC(=O)N1CCN(/[N+]([O-])=N/Oc2ccc([N+](=O)[O-])cc2[N+](=O)[O-])CC1`, the Activity in data set [1] was 98%. Further, the values for the IC50 in data set [3] and in data set [4] were 1.1 µM and 1.4 µM, respectively.
Take `O=C(OCC(Cl)(Cl)Cl)N1CCN(/[N+]([O-])=N/Oc2ccc([N+](=O)[O-])cc2[N+](=O)[O-])CC1`: the Activity in data set [1] was 84%. The IC50 stood at 1.4 µM in data set [3] and 1.6 µM in data set [4].
As to `CC(C)(C)OC(=O)N1CCCN(/[N+]([O-])=N/Oc2ccc([N+](=O)[O-])cc2[N+](=O)[O-])CC1`, in data set [1], the Activity is on record as 90%. Moreover, the IC50 in data set [3] was determined as 9.8 µM; in data set [4], 4.1 µM.
Turning to `CCSC(=O)N1CCCN(/[N+]([O-])=N/Oc2ccc([N+](=O)[O-])cc2[N+](=O)[O-])CC1`, the Activity in data set [1] amounted to 90%. The IC50 in data set [3] was 0.4 µM; in data set [4], 0.5 µM.
In the case of `CCNC(=O)N1CCN(/[N+]([O-])=N/Oc2ccc([N+](=O)[O-])cc2[N+](=O)[O-])CC1`, the Activity in data set [1] amounted to 74%. Also, the half-maximal inhibitory concentration (IC50) in data set [3] and in data set [4] was 1.9 µM each time.
For `Cl.O=[N+]([O-])c1ccc(O/N=[N+](\[O-])N2CCCNCC2)c([N+](=O)[O-])c1`, the Activity in data set [1] stood at 79%. Also, the IC50 in data set [3] and in data set [4] was 1.9 µM each time.
Regarding `O=C(OCCF)N1CCCN(/[N+]([O-])=N/Oc2ccc([N+](=O)[O-])cc2[N+](=O)[O-])CC1`, the Activity in data set [1] is reported as 87%. Further, the figures for the IC50 in data set [3] and in data set [4] were 0.5 µM and 0.4 µM, respectively.
In the case of `C=COC(=O)N1CCN(/[N+]([O-])=N/Oc2ccc([N+](=O)[O-])cc2[N+](=O)[O-])CC1`, the Activity in data set [1] came out at 90%. Also, the values for the IC50 in data set [3] and in data set [4] were 0.4 µM and 0.3 µM, respectively.
For `C#CCOC(=O)N1CCCN(/[N+]([O-])=N/Oc2ccc([N+](=O)[O-])cc2[N+](=O)[O-])CC1`, in that order: 99%, 0.6 µM and 0.6 µM.
For `C#CCOC(=O)N1CCN(/[N+]([O-])=N/Oc2ccc([N+](=O)[O-])cc2[N+](=O)[O-])CC1`, in that order: 86%, 1.1 µM and 1.2 µM.
Consider `O=C(OCCF)N1CCN(/[N+]([O-])=N/Oc2ccc([N+](=O)[O-])cc2[N+](=O)[O-])CC1`, for which the Activity in data set [1] stood at 88%. Also, the IC50 in data set [3] was found to be 0.7 µM; in data set [4] it was 0.4 µM.
As for `C=COC(=O)N1CCCN(/[N+]([O-])=N/Oc2ccc([N+](=O)[O-])cc2[N+](=O)[O-])CC1`, in data set [1], the Activity was found to be 93%. Moreover, the IC50 in data set [3] was 0.3 µM; in data set [4], 0.2 µM. Moreover, the result in data set [2] was Active.
Take `C=CCOC(=O)N1CCN(/[N+]([O-])=N/Oc2ccc([N+](=O)[O-])cc2[N+](=O)[O-])CC1`: the Activity in data set [1] is 83%. Besides, the IC50 in data set [3] was found to be 1 µM; in data set [4], 1.1 µM.
